Reference: ChEMBL document CHEMBL4130635, “2,4-Diaminoquinazolines as Dual Toll-like Receptor (TLR) 7/8 Modulators for the Treatment of Hepatitis B Virus” (J Med Chem, 2018)

Columns and labels:
[1] = biological target: Voltage-gated inwardly rectifying potassium channel KCNH2 (Homo sapiens, UniProt Q12809); assay: Inhibition of radioligand binding to human ERG expressed in HEK293 cell membranes by scintillation counting method
[2] = Metabolic stability in human liver microsomes assessed as compound metabolized at 1 uM after 15 mins; assay type: ADME, microsome; conditions: read-out: Drug metabolism
Summary of the method: (§1)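 Mouse (M) or human (H) liver microsomes incubated with compound at 1 μM; percent metabolized after 15 min.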

[3] = biological target: T1, Toll-like receptor 8 (Homo sapiens) (UniProt Q9NR97); assay: Agonist activity at human TLR8 expressed in HEK293 cells assessed as induction of receptor activation incubated for 6 hrs by NF-kappaB-luciferase reporter gene assay; assay type: cell-based
T1 sequence (whole entry): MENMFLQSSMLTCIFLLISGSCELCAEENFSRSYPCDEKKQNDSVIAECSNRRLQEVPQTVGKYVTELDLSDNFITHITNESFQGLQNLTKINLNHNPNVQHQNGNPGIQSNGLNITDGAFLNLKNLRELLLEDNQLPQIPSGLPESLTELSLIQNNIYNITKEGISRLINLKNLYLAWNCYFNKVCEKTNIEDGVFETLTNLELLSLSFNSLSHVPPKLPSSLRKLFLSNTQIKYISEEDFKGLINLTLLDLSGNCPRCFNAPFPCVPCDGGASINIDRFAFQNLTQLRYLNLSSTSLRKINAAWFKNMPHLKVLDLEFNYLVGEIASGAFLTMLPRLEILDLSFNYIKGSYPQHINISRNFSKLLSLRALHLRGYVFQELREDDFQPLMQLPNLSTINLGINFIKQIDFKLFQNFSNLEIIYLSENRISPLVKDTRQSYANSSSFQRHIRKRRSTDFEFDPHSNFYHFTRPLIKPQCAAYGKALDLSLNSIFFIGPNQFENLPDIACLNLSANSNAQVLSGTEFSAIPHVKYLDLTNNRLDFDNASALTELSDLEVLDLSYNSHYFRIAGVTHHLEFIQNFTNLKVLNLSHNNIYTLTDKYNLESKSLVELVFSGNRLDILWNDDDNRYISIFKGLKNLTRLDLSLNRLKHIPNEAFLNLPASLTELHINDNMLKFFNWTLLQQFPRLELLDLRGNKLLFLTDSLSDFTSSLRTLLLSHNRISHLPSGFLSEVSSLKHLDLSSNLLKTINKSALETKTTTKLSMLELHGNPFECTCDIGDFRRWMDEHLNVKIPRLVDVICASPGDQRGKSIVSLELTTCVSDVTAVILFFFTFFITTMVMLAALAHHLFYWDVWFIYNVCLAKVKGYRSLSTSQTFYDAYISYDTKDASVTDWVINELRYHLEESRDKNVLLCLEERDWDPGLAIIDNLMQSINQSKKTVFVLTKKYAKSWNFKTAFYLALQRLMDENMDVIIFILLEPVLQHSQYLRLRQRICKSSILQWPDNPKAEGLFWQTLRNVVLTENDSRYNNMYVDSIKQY

Cytochrome P450 2D6 = Cytochrome P450 2D6 (Homo sapiens, UniProt P10635); assay: Inhibition of CYP2D6 (unknown origin); assay type: ADME
[4] = biological target: T2, Toll-like receptor 7 (Homo sapiens) (UniProt Q9NYK1); assay: Agonist activity at human TLR7 expressed in HEK293 cells assessed as induction of receptor activation incubated for 6 hrs by NF-kappaB-luciferase reporter gene assay; assay type: cell-based
T2 sequence (whole entry): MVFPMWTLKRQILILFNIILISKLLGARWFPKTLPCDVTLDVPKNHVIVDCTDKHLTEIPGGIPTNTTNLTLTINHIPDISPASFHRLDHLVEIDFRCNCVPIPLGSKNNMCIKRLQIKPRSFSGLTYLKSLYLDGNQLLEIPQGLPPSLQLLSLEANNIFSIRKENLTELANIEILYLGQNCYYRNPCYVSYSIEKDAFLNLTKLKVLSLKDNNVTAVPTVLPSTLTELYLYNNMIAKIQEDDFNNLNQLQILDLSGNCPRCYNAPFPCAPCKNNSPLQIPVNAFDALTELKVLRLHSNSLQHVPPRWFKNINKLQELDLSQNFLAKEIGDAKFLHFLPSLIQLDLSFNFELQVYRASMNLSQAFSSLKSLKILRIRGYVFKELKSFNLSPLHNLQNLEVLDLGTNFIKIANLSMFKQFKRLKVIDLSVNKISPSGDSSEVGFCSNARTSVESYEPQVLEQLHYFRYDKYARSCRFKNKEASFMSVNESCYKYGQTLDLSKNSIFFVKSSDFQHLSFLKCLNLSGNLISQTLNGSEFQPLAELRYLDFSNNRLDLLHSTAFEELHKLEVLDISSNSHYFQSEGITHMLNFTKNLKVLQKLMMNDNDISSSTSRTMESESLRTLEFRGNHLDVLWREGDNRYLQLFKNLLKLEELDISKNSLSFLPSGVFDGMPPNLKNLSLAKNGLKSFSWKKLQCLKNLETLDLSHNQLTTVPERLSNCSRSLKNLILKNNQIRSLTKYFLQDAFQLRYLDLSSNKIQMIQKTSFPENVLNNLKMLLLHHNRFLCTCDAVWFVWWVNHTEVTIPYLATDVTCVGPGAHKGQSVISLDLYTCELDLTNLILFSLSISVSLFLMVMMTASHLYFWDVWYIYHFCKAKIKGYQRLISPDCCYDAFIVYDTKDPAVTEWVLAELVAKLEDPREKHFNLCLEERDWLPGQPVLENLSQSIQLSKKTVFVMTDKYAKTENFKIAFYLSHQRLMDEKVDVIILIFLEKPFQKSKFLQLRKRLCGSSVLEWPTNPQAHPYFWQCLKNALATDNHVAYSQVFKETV
Summary of the method: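 HEK cell-based assay using a wild-type TLR7 expression vector; a parallel TLR8 vector construct served for selectivity. Results are expressed as lowest effective concentration (LEC), averaged over independent experiments where determined two or more times. A separate HEK 293 cytotoxicity (TOX) assay gave CC50 alongside.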

[5] = Cytotoxicity against HEK293 cells assessed as reduction in cell viability after 6 hrs by ATP lite assay; assay type: cell-based; conditions: human
[6] = biological target: T2, Toll-like receptor 7 (Homo sapiens); assay: Agonist activity at TLR7 in human PBMC assessed as suppression of HCV replicon replication in human HuH7 luc/neo cells harboring RNA encoding bicistronic expression construct comprising wild type HCV type 1b NS3-NS5B regions exposed to conditioned media from compound treated PBMCs after 24 hrs by luciferase reporter gene assay; assay type: cell-based
Summary of the method: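 Human PBMCs were incubated with compound. Their medium was then transferred onto an HCV replicon system, so the antiviral read-out reflects interferon and cytokines the PBMCs induced. Values are reported as lowest effective concentration (LEC), averaged when determined in two or more independent experiments.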

[7] = Metabolic stability in mouse liver microsomes assessed as compound metabolized at 1 uM after 15 mins; assay type: ADME, microsome; conditions: read-out: Drug metabolism; summary of the method: as §1
[8] = biological target: 5-hydroxytryptamine receptor 2A (Homo sapiens, UniProt P28223); assay: Inhibition of 5-HT2A receptor (unknown origin)
[9] = biological target: Alpha-1A adrenergic receptor; assay: Inhibition of alpha-1A adrenergic receptor (unknown origin)
D(1A) dopamine receptor = D(1A) dopamine receptor (Homo sapiens, UniProt P21728); assay: Inhibition of dopamine D1 receptor (unknown origin)
Chain of D(1A) dopamine receptor (P21728 whole entry): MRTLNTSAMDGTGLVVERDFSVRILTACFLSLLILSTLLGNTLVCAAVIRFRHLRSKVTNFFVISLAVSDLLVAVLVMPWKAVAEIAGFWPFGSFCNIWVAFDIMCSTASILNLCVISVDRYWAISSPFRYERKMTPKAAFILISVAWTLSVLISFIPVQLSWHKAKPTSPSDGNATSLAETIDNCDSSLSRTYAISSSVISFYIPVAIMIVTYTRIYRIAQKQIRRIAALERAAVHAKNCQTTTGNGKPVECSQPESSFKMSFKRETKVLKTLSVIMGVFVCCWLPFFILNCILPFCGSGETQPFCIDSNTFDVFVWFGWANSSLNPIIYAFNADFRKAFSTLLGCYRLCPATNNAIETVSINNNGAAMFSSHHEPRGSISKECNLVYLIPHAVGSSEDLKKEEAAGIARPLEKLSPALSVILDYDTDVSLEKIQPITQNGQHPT

Chain of 5-hydroxytryptamine receptor 2A (P28223 whole entry): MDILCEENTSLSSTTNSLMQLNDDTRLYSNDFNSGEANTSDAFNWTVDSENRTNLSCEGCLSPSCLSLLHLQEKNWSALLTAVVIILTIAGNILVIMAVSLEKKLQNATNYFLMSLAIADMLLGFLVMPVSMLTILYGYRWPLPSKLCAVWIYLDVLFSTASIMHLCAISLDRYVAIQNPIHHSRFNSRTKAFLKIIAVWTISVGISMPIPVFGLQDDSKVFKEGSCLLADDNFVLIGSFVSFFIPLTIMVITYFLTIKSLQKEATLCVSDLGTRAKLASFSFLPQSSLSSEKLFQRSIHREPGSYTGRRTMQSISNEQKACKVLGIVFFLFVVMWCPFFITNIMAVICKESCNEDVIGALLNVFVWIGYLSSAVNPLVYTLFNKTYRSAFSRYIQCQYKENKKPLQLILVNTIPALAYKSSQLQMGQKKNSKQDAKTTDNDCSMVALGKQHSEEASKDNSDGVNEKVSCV
Chain of Voltage-gated inwardly rectifying potassium channel KCNH2 (Q12809 whole entry): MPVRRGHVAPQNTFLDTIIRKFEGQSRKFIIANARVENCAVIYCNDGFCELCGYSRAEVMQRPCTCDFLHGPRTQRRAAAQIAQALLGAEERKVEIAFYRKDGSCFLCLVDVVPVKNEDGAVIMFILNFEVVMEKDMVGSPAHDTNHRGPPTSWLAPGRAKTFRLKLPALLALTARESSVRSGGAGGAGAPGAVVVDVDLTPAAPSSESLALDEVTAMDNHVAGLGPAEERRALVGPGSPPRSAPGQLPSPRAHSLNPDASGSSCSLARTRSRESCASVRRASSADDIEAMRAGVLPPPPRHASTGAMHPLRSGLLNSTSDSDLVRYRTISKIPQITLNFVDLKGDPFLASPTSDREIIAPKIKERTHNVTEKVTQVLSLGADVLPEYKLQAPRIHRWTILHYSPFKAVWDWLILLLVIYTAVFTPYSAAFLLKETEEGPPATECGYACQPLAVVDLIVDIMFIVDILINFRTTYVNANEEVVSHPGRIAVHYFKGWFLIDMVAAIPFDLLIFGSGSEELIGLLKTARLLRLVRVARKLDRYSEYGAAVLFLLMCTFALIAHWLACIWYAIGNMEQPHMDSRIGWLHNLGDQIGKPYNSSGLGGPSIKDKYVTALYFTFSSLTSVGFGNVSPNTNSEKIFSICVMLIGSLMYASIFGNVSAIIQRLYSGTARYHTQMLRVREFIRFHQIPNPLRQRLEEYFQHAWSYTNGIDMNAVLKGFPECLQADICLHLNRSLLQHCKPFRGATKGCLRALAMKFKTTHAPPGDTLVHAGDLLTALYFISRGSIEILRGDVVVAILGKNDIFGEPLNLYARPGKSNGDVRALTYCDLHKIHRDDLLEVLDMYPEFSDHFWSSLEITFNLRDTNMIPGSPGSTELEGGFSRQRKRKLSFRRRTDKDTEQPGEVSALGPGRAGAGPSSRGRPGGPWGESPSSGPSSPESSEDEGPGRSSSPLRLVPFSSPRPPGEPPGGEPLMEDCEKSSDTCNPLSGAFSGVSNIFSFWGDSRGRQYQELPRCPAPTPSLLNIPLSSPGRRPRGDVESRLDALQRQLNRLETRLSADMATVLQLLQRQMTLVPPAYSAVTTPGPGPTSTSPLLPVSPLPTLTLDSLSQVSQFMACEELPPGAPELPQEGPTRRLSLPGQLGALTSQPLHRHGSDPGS
Chain of Cytochrome P450 2D6 (P10635 whole entry): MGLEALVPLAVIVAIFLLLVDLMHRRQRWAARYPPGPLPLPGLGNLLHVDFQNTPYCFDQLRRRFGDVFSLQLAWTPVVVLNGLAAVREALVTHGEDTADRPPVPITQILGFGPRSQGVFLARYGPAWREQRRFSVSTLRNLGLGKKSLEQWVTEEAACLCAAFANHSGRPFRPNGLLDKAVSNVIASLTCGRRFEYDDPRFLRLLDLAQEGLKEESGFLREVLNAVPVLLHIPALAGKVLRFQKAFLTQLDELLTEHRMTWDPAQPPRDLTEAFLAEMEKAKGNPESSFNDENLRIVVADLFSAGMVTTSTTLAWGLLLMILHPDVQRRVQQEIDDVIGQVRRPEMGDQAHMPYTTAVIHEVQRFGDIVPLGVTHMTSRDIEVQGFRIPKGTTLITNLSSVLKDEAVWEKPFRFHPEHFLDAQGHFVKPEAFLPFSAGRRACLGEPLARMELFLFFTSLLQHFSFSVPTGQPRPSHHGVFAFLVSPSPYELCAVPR

CCC[C@@H](CCO)Nc1nc(N)nc2cc(OC)ccc12
IC50 [1]: > 10000 nM | metabolised at 0.25 h, 1 µM [2]: 35% | MEC [3]: 0.13 µM | IC50 (Cytochrome P450 2D6): 600 nM | MEC [4]: 0.2 µM | CC50 at 6 h [5]: > 24000 nM | MEC [6]: 0.5 µM | metabolised at 0.25 h, 1 µM [7]: 65% | IC50 [8]: 1780 nM | IC50 [9]: 2340 nM | IC50 (D(1A) dopamine receptor): 5750 nM
